Results on 18 molecules are retold here after ChEMBL document CHEMBL1153228, “Synthesis and in vivo evaluation of bicyclic gababutins” (Bioorg Med Chem Lett, 2010).

Calls of active or inactive are those of the source. No cut-off for these calls is given here. A value given as a limit tells only on which side of the number the result lay.

For data set [1], the target named is Voltage-dependent calcium channel alpha2delta subunit (Sus scrofa, UniProt O77773). As to the kind of experiment: Displacement of [3H]gabapentin from calcium channel alpha2delta in pig cerebral cortex membrane after 30 mins. It is filed as cell membranes.
Chain of Voltage-dependent calcium channel alpha2delta subunit (O77773 whole entry): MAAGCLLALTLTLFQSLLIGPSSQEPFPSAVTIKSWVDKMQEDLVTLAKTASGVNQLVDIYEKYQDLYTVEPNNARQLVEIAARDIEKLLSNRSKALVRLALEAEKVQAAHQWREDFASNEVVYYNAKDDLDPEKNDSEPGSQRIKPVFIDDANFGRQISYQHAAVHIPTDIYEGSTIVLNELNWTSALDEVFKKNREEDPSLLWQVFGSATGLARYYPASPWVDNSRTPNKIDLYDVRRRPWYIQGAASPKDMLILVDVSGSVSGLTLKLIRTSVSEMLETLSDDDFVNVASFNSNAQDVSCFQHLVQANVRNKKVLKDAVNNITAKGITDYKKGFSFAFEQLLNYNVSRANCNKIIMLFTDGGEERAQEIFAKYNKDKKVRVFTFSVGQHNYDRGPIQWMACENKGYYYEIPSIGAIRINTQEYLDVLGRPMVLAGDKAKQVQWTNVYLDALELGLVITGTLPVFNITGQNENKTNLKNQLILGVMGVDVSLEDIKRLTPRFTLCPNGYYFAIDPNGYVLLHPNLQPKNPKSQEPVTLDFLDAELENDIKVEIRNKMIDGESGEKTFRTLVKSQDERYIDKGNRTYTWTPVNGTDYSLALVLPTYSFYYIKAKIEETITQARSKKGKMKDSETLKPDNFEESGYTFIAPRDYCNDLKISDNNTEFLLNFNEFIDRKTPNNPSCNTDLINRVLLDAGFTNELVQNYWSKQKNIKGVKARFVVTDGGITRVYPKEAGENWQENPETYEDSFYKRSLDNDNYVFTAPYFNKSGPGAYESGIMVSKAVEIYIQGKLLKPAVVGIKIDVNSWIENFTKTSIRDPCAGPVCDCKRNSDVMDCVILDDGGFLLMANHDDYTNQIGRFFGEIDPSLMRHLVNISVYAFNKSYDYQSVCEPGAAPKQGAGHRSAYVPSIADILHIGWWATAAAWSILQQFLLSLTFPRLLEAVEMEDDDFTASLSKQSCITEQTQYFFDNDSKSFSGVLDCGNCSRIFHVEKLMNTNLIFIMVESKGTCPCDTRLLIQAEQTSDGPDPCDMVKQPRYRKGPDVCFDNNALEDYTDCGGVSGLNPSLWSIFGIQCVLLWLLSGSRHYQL
Data set [2] in a line: Inhibition of L-type amino acid transporter expressed in CHO cells assessed as inhibition of [3H]leucine uptake. It is filed as cell-based.
Data set [3] concerns Rattus norvegicus. Kind of data set: Analgesic activity in intrathecally dosed rat chronic constriction injury weight model assessed as inhibition of pain effect. It is filed as functional, organism-based. A digest of the protocol: (§1)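 Rat sciatic-nerve chronic constriction model: loose ligatures placed around the sciatic nerve produce hypersensitivity in one hind paw. Weight borne on each hind paw is measured, and the read-out is the difference between the ipsilateral (affected) and contralateral (unaffected) paw.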

Data set [4] can be described thus: Bioavailability in rat. It is filed as ADME, organism-based. As to conditions: in vivo.
Data set [5] can be described thus: Elimination half life in rat. The class given is ADME, organism-based. To be noted: in vivo.
A short description of data set [6]: Clearance in rat. It is filed as ADME, organism-based. To be noted: in vivo.
The test system of data set [7] is Rattus norvegicus. As to the kind of experiment: Analgesic activity in rat chronic constriction injury weight model assessed as inhibition of pain effect at 3 to 10 mg/kg, po. The class given is functional, organism-based. A digest of the protocol: as §1
Data set [8] can be described thus: Lipophilicity, log D at pH 7.4. It is filed as physicochemical. To be noted: buffer.

A word on the IC50: it is the point on the concentration scale where inhibition reaches its midpoint. Take `NC[C@@]1(CC(=O)O)C[C@@H]2CCC[C@@H]21`: the IC50 in data set [1] is 0.019 µM; in data set [2] it was 6930 µM. Besides, the outcome with Rattus norvegicus [3] was Active.

Turning to `NC[C@]1(CC(=O)O)C[C@H]2CCC[C@H]2C1`, the IC50 in data set [1] came to 2.6 µM.

`NCC1(CC(=O)O)CC2CCC2C1` (racemic): the IC50 in data set [1] was determined as 2.9 µM.

Usually bioavailability stands for dose-corrected exposure relative to a reference, in per cent. Usually half-life stands for how long it takes for the measured level to halve. The clearance is the volume of plasma or blood freed of the substance per unit of time. A high value points to efficient removal. As a reminder, the logD is the decadic logarithm of the distribution of all forms, ionised or not, between an organic phase and buffer at a given pH. In the case of `NC[C@]1(CC(=O)O)C[C@H]2CCC[C@H]21`, the half-maximal inhibitory concentration (IC50) is 0.046 µM in data set [1] and over 10000 µM in data set [2]. Besides, the bioavailability in data set [4] came to 100%. Besides, the half-life in data set [5] was 2.3 h. The same molecule came in with a clearance in data set [6] of 4.5 mL/min/kg. Moreover, the outcome with Rattus norvegicus [7] was Active. In data set [8], this molecule displayed a logD of -1.

In the case of `NC[C@]1(CC(=O)O)C[C@H]2CC[C@H]2C1`, the IC50 turned out to be 0.038 µM in data set [1] and 38 µM in data set [2]. In data set [4], the bioavailability is 84%. This molecule also had a half-life in data set [5] of 2.4 h. The clearance in data set [6] was determined as 4.3 mL/min/kg. In addition, the outcome in the data set on Rattus norvegicus [7] was Active. The molecule also displayed a logD in data set [8] of -1.

In the case of `NC[C@@]1(CC(=O)O)CC2CCCCC21` (mixture of isomers), in data set [1], the IC50 worked out at 3.09 µM.

`C[C@@H]1C[C@@](CN)(CC(=O)O)C[C@@H]1C`: the IC50 was 0.107 µM in data set [1] and 7 µM in data set [2].

On to `NC[C@]1(CC(=O)O)C[C@H]2CCCC[C@H]2C1`, for which the IC50 in data set [1] turned out to be 0.72 µM.

With `C[C@H]1CC(CN)(CC(=O)O)C[C@@H]1C` (relative stereo) [ATAGABALIN], the half-maximal inhibitory concentration (IC50) in data set [1] was 0.022 µM; in data set [2], 10 µM.

Take `NC[C@]1(CC(=O)O)CCC2CCCC21` (mixture of isomers): in data set [1], the IC50 came to 7.18 µM.

On to `NC[C@@]1(CC(=O)O)C[C@H]2CCCC[C@H]2C1`, for which, in data set [1], the IC50 is over 10 µM.

On to `NCC1(CC(=O)O)CC2CCCCC2C1` (racemic), for which the IC50 in data set [1] was over 10 µM.

For the molecule `NC[C@]1(CC(=O)O)CC2CCCC21` (mixture of isomers), the IC50 in data set [1] turned out to be 0.025 µM.

Take `NCC1(CC(=O)O)CC2CCCC2C1` (racemic): the IC50 in data set [1] is over 10 µM.

With `NC[C@]1(CC(=O)O)CC2CCCCC21` (mixture of isomers), in data set [1], the IC50 stood at 0.6 µM.

`NC[C@@]1(CC(=O)O)C[C@H]2CCC[C@H]2C1`: the IC50 in data set [1] is over 10 µM.

Take `NC[C@@]1(CC(=O)O)C[C@H]2CC[C@H]2C1`: in data set [1], the IC50 was 0.332 µM.

As to `NC[C@@]1(CC(=O)O)CC2CCCC21` (mixture of isomers), in data set [1], the IC50 was found to be 2.8 µM.
